# According to PubChem BioAssay:
# The source made the active and inactive calls.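 How the source made its calls, unless noted: active means viability at or under a set limit in both replicates, limit being median viability minus 3 SD (cut at about 48% in these data, passing the limit was not always enough); inconclusive means at or under the limit in just one replicate; inactive means at or above the limit in both replicates.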
# Columns and labels:
# [1] = reducers of endogenous Her2 protein level, primary screen, SKBR3 breast tumor cells, AlphaScreen, ATP viability (AID 461;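 active means Her2 level under about 52% in both replicate screens, with viability over 70% of control, limit read from the data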;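 on Her2 level: lower value means less Her2 protein in the cells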;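 on viability: percent of carrier control wells set as 100% viability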); settings: 18-24 h, measured here: SKBR3 viability, ATP luminescence, at 10 µM
# [2] = target: Receptor tyrosine-protein kinase erbB-2 (Homo sapiens) (UniProt P04626); assay: as above; settings: 18-24 h, at 10 µM, stronger effect = lower value
# Chain of Receptor tyrosine-protein kinase erbB-2 (Homo sapiens) (P04626 whole entry, looked up): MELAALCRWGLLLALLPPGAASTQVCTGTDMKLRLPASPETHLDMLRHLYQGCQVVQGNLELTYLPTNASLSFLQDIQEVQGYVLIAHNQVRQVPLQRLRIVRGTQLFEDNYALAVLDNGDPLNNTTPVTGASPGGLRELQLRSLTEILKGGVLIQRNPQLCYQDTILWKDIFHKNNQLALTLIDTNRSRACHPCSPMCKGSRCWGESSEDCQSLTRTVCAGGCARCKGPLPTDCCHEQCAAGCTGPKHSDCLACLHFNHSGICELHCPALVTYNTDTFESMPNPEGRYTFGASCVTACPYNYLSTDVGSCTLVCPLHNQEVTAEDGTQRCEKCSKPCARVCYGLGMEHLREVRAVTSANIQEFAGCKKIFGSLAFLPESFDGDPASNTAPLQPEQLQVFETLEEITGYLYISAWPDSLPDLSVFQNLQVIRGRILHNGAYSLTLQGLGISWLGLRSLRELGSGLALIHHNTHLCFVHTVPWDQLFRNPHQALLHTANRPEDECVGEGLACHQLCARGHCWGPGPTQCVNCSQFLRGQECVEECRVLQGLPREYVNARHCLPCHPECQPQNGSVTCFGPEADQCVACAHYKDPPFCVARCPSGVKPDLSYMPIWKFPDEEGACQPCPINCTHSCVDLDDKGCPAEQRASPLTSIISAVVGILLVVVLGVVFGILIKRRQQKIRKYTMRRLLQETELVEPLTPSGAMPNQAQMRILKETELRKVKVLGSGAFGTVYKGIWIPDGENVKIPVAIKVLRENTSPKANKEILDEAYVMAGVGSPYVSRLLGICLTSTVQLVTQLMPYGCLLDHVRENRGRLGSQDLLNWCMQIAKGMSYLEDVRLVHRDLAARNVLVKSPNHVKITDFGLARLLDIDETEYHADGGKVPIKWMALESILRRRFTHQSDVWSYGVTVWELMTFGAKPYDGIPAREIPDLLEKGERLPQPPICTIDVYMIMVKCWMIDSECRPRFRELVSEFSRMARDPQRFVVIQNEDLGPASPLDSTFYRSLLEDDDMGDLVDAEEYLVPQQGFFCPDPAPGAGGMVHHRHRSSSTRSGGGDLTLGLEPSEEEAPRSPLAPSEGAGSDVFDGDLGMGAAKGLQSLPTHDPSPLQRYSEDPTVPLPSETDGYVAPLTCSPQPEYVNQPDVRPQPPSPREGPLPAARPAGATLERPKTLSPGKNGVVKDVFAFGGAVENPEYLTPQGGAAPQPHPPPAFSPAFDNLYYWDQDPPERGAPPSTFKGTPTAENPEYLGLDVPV
# [3] = SK-BR-3 cell growth inhibitors, pilot screen, 24 h, human (AID 572;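 active means viability at or below 10% of carrier control in both of two separate runs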;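 further: compound exposure lasted between 18 and 24 h rather than exactly 24 h; 100% = carrier-treated control wells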); settings: SK-BR-3 viability, CellTiter-Glo luminescence, at 10 µM, stronger effect = lower value
# [4] = HUVEC growth inhibition – cell-based, human, primary screen (AID 575;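 active means viability at or below 30% in both replicate assays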;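 further: 100% = median of untreated cell wells with 0.1% DMSO on each plate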); settings: HUVEC proliferation, CellTiter-Glo luminescence, 72 h; at 10 µM; stronger effect = lower value
# Method in brief: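 Test system: HUVEC primary cells. Quantity: 1250 endothelial cells in each well. Dosing: single-point 10 µM, DMSO 0.1% final. Incubation: 72 h treatment at 37 °C. Measured by: CTG luminescence. Control set: DMSO cell controls and MePR drug controls. Plate: collagen-coated 384-well format.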
# [5] = growth inhibitors of H69AR lung tumor, primary screen, human, duplicate replicates (AID 580); settings: H69AR lung tumor cells viability, ATP luminescence, 72 h; at 10 µM; stronger effect = lower value;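 further: 100% = mean luminescence of untreated wells and 0% = no signal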
# [6] = reversal of MRP1-mediated doxorubicin resistance, pilot screen, H69AR cells, doxorubicin co-treatment (AID 601;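 active means viability loss from added drug above about 55%, and viability with drug at most 40%, in both replicates, limit read from the data, passing the limit was not always enough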); settings: CellTiter-Glo, 72 h, at 10 µM; for differential viability (reversal): stronger effect = higher value
# [7] = 384-well plate pilot, post-Golgi transport modulator project, inhibition of yeast transport mutant growth (AID 636; in the data active means inhibition above about 31%); settings: absorbance 615 nm, about 18 h, stronger effect = higher value
# [8] = growth suppression of yeast trafficking mutant, preliminary HTS, modulators of trafficking downstream of Golgi apparatus project, 1536-format plate, OD 615 nm (AID 637; in the data active means inhibition above about 30%); settings: yeast transport mutant growth, absorbance 615 nm, 18 h; stronger effect = higher value
# [9] = H69AR cells + 2 uM doxorubicin, measured here: viability with 2 uM doxorubicin, stronger effect = lower value
# [10] = H69AR cells, compound alone cytotoxicity
SMILES,viability [1] [%],Her2 level [2],viability [3],viability [4],viability [5],differential viability (reversal) ([6]; H69AR cells + 2 uM doxorubicin),"viability [6, 9] [%]","viability [6, 10] [%]",inhibition [7],inhibition [8]
Cn1c(=O)[nH]c(=O)c2c1nc(N1CCCCCC1)n2CCCSc1nc2ccccc2o1,84.5,80% (inactive),84.5% (inactive),66.4% (inactive),80.7% (inactive),37% (inactive),43.7,80.7,-5.68% (inactive),3.97% (inactive)
COC1CCCCC1NS(=O)(=O)c1ccccc1 (stereo not given),106,96.5% (inactive),106% (inactive),97.8% (inactive),97.7% (inactive),1.47% (inactive),96.2,97.7,-3.59% (inactive),3.17% (inactive)
CCOC(=O)Cc1csc(NC(=O)CSc2nnc(C(C)C)n2CC)n1,126,86% (inactive),126% (inactive),88% (inactive),89.8% (inactive),1.63% (inactive),88.2,89.8,-6.13% (inactive),1.59% (inactive)
CCOc1ccccc1Nc1nnc(SCC(=O)N2CCCC2)s1,104,91.5% (inactive),104% (inactive),103% (inactive),101% (inactive),7.78% (inactive),92.8,101,-3.12% (inactive),-0.95% (inactive)
Cc1ccc2cc(CN(CC(C)C)C(=O)C3CCCO3)c(=O)[nH]c2c1 (stereo not given),95,98% (inactive),95% (inactive),102% (inactive),102% (inactive),5.11% (inactive),96.8,102,-2.5% (inactive),-4.18% (inactive)
CCn1c(CCNC(=O)c2cccs2)nnc1SCC(=O)c1ccc(OC)cc1,106,138% (inactive),106% (inactive),95.7% (inactive),97.4% (inactive),-5.32% (inactive),103,97.4,-1.71% (inactive),-0.33% (inactive)
O=C(NCc1ccccn1)c1ccc2nc(-c3ccco3)c(-c3ccco3)nc2c1,101,90.5% (inactive),101% (inactive),111% (inactive),73.8% (inactive),-5.92% (inactive),79.8,73.8,-5.66% (inactive),2.13% (inactive)
CCOC(=O)N1CCN(C(=O)c2ccc(N3C(=O)CCC3=O)cc2)CC1,110,110% (inactive),110% (inactive),104% (inactive),105% (inactive),17.4% (inactive),87.6,105,-7.03% (inactive),-9.83% (inactive)
Cc1ccnc(N2CCN(C(=O)CSc3nc4ccccc4nc3N3CCCCC3)CC2)c1,109,70.5% (inactive),109% (inactive),62% (inactive),92.7% (inactive),9.7% (inactive),83,92.7,-3.03% (inactive),-2.83% (inactive)
COCc1nnc(NC(=O)c2ccc(NC(C)=O)cc2)s1,100,102% (inactive),100% (inactive),86.4% (inactive),105% (inactive),14.8% (inactive),90.2,105,0.13% (inactive),-9.19% (inactive)
CC1CCc2cc(F)cc3c(O)c(C(=O)Nc4cnccn4)c(=O)n1c23 (stereo not given),97.5,82.5% (inactive),97.5% (inactive),99.9% (inactive),92.8% (inactive),-1.42% (inactive),94.2,92.8,-0.92% (inactive),4.52% (inactive)
CCCc1cc(=O)n2[nH]cnc2n1,104,102% (inactive),104% (inactive),110% (inactive),100% (inactive),3.53% (inactive),96.6,100,-6.22% (inactive),0.67% (inactive)
COc1ccc(NC(=O)CCNC(=O)Cn2ccc3ccccc3c2=O)c(OC)c1,101,91% (inactive),101% (inactive),108% (inactive),103% (inactive),14.4% (inactive),88.1,103,-7.97% (inactive),7.17% (inactive)
CC(C)(C)OC(=O)N1CC=C2C(C#N)=C(N)C(C#N)(C#N)[C@H](c3cccnc3)[C@H]2C1,88,100% (inactive),88% (inactive),81.1% (inactive),86.3% (inactive),-12.4% (inactive),98.7,86.3,-2.67% (inactive),14% (inactive)
